From PubChem
14-3-3 Bad PPI: disrupts binding of bovine 14-3-3 zeta to phospho-Bad peptide; inhibition, % at 21.7 µM; hit rate 0.71% among 220,000; TR-FRET 14-3-3zeta/Dy647-pBad peptide displacement, 1 h; P63103; AID 781;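 active = inhibition above about 70%, limit read from the data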
Mcl1-Noxa inh: Mcl-1/Noxa interaction inhibition; Q07820; TR-FRET Mcl-1/Noxa peptide binding, 2 h; inhibition, % at 21.7 µM; hit rate 1.5% among 220,000;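 active = compounds that cut the protein-peptide binding signal by more than 50% relative to plate controls in a single-dose test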;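 also: His-tagged Mcl-1 with rhodamine Noxa BH3 peptide and terbium anti-His antibody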
Mcl1 Bid PPI: disrupts binding of human Mcl-1 to Bid peptide; Q07820; TR-FRET Mcl-1/Bid-Dy647 peptide binding, 1536-well; inhibition, % at 21.7 µM; hit rate 0.97% among 220,000; AID 1021;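 active = compounds that cut the binding signal by more than half at the single screening dose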;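 also: His-tagged Mcl-1 with europium anti-His antibody binding Bid BH3 peptide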
Calb biofilm kill: mixtures killing C. albicans biofilm. hit rate 0.02% among 120,000. inhibition, % at 7.6 µM. C. albicans biofilm persisters + clotrimazole, fluorescence viability; primary screen in compound mixtures of four per well. AID 1242;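 active = inhibition above 30.3% in the primary screen of four-compound pools, then above 30% when the compound was retested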;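 also: compounds exposed to preformed 24 h biofilms for 48 h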
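Test system: C. albicans CAF4-2 wild-type biofilms; buffer or medium: RPMI/MOPS medium, pH 7.0; schedule: 24 h biofilm formation, then 48 h compound exposure, 37 °C; detection: Alamar Blue fluorescence; measure: percent inhibition of biofilm viability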
Hck-Nef inh: inhibitors of human Hck kinase activated by Nef; P08631; Recombinant Hck-YEEI plus Nef, Z-Lyte FRET kinase assay; inhibition, % at 20 µM; hit rate 0.68% among 220,000; AID 463187;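 active = Hck-Nef kinase inhibition above about 50%, limit read from the data; inactive = inhibition below that limit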
Target sequence (P08631 whole entry, looked up): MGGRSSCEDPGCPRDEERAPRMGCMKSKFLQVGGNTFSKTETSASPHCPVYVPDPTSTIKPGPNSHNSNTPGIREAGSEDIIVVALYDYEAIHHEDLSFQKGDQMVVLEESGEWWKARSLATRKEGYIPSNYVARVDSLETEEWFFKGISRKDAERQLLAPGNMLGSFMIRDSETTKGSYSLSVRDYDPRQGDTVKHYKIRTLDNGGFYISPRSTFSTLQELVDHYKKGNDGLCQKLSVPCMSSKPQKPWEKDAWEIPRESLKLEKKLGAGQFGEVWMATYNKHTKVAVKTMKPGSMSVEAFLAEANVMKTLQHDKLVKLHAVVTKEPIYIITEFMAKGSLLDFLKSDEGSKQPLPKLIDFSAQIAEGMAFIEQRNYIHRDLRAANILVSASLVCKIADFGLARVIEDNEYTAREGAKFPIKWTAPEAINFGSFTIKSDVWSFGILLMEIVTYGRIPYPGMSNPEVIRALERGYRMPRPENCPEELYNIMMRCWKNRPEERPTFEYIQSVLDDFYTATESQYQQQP
Mcl-1 Bim block: human Bim-Mcl-1 interaction inhibition; Q07820; Bead-based flow cytometry, Bim peptide-Mcl-1 binding; inhibition, % at 10 µM; hit rate 0.1% among 190,000; in the data active = inhibition above about 40%
A number is an active result; i = inactive; nt = not tested or not shown; + = active, no number; [ ] = remark or other dose. In the library only some 3.2% were active in any assay of this set; here they are far more common.

SMILES | 14-3-3 Bad PPI | Mcl1-Noxa inh | Mcl1 Bid PPI | Calb biofilm kill | Hck-Nef inh | Mcl-1 Bim block
O=C(c1ccc2ccccc2c1)N1CCN(c2ccc(O)cc2)CC1 | i | 53 | i | nt | i | i
CN1C=CC=C/C1=C1\SC(=S)N(N)C1=O | i | i | i | i | i | i
CS(=O)(=O)c1ccc(C(=O)OCC(=O)NC2CCS(=O)(=O)C2)cc1[N+](=O)[O-] (stereo not drawn) | i | i | i | i | i | i
O=C(CSc1nc2ccccc2n1CC(=O)NCc1ccccc1)NCc1ccco1 | i | i | i | nt | i | i
CCN1C(=O)C(C)S/C1=N\S(=O)(=O)c1ccc(F)cc1 (stereo not drawn) | i | 75.0 | i | i | i | i
O=C(Nc1ccc(O)c(-c2nc3ccccc3s2)c1)c1cc(=O)c2ccccc2o1 | 75.5 | 50.8 | 51.9 | i | i | i
CC(C)(C)CC(=O)NCCCCCCNC(=O)CC(C)(C)C | i | i | i | i | i | i
Cc1cc(C)cc(NC(=O)Oc2ccccc2N2CCCCC2)c1 | i | 51 | i | i | i | nt
CC1(C)N([O-])C2=C(c3ccccc3C2=O)[N+](=O)C1(C)C | i | i | i | nt | i | i
CCn1c(SCc2ccc(OC)cc2)nnc1-c1ccncc1 | i | nt | i | nt | i | i
CCN1/C(=C/c2ccc3cc(C)ccc3[n+]2CC)Sc2cc(C)ccc21 | i | i | i | i | i | i
COc1ccc(-c2ncccc2O)cc1 | i | i | i | nt | i | i
Nc1cc([N+](=O)[O-])ccc1O | i | i | i | i | i | i
Nc1c2c(nc3ccc(Br)cc13)N(C1CCCCC1)CC2 | i | 68 | i | i | i | i
C=C(C)C(=O)Nc1cccc(C2=NOC3(C2)C[C@@H](C(N)=O)N(C(=O)CCCCC)C3)c1 (stereo partly drawn) | i | 69 | i | i | i | nt
COc1ccc(/C=C2\SC(=O)N=C2N)cc1OC | i | i | i | i | i | i
COc1cc(CC(=O)Nc2ccc(S(=O)(=O)NC3=NCCCCC3)cc2)cc(OC)c1OC | i | i | i | i | i | i
CC(C)CN1C(=O)c2ccc(NC(=O)c3cccs3)cc2C1=O | i | i | i | nt | i | i
CCOC(=O)C1CCCN(Cc2ccc(O)c(OC)c2)C1 (stereo not drawn) | i | i | i | nt | i | i
COc1ccc(-c2nn(-c3ccccc3)cc2/C=C(/C#N)C(N)=O)cc1[N+](=O)[O-] | i | i | 65 | i | i | i
O=C1c2ccccc2C(=O)N1CN(C(=O)COc1ccc(Cl)cc1Cl)c1cccc(F)c1 | i | i | i | i | i | 92.0
CC(C)n1cc(CN2CCN(CCc3ccccc3)C(CCO)C2)cn1 (stereo not drawn) | i | i | i | i | i | i
Cc1c(/C(O)=C2/C(=O)C(=O)N(CCN(C)C)C2c2ccc(C(C)C)cc2)cnn1-c1ccccc1 (stereo not drawn) | 88 | i | i | i | i | nt
CCOc1ccc2nc(SCC(=O)N3c4ccccc4Sc4ccccc43)sc2c1 | i | i | i | i | i | i
CCOc1cc(/C=C2\NC(=S)N(c3c(C)n(C)n(-c4ccccc4)c3=O)C2=O)ccc1O | i | i | i | i | i | i
SMILES | 14-3-3 Bad PPI | Mcl1-Noxa inh | Mcl1 Bid PPI | Calb biofilm kill | Hck-Nef inh | Mcl-1 Bim block
COCCn1c(C)cc(C2=NNC(=Nc3ccc(Cl)cc3Cl)SC2)c1C | 72 | i | i | nt | i | i
Cc1cccc(C(=O)NC(=S)NNC(=O)c2ccc(Cl)cc2)c1 | i | 88 | i | i | i | i
COc1ccc(/C=C2\SC(=S)N(c3cccnc3)C2=O)cc1 | i | i | i | i | i | nt
O=C(c1ccc2nc(-c3ccco3)c(-c3ccco3)nc2c1)N1CCN(c2ccccc2)CC1 | i | 52 | i | nt | i | i
O=C(NCCCO)Nc1ccc2nc(-c3ccco3)c(-c3ccco3)nc2c1 | i | 101 | 55 | nt | i | i
N=c1c(C(=O)NCc2ccc3c(c2)OCO3)cc2c(=O)n3ccccc3nc2n1Cc1cccnc1 | i | 74 | i | nt | i | i
CCNC(=S)N1CCC(C(=O)c2ccc3c(c2)OCCO3)CC1 | i | i | i | i | i | i
CN(C)CCCNc1oc(-c2ccccc2)nc1C#N | i | 53 | i | nt | i | i
C/C(=N\NC(=O)c1cccc(N/N=C(\C)c2ccco2)c1)c1ccco1 | i | 83.8 | i | i | i | i
CCc1cc(C(c2ccc(F)cc2)N2CCOCC2)c(NC(=O)c2ccccc2)s1 (stereo not drawn) | i | i | 67.5 | nt | i | i
O=C(COC(=O)CCN1C(=O)/C(=C\C=C\c2ccccc2)SC1=S)Nc1cc(F)ccc1F | i | i | i | i | 126 | i
COCCCn1c(=N)c(C(=O)NC2CCCCC2)cc2c(=O)n3ccccc3nc21 | i | i | i | i | + | i
CC(C)Oc1ccc(OCCCN2CCCCCC2)cc1 | i | i | 54 | nt | i | i
Cc1ccc(C2Nc3ccc4ccccc4c3C3=C2C(=O)CC(C)(C)C3)o1 (stereo not drawn) | i | i | i | i | i | nt
CCOC(=O)C1=C(c2ccccc2)NC(=O)NC1c1cc(Cl)c(O)c(OC)c1 (stereo not drawn) | i | i | i | i | i | i
CN1CCN(NC(=S)Nc2ccc(Oc3ccccc3)cc2)CC1 | i | i | i | i | i | i
CSc1cccc(NC(=O)CN(C)S(=O)(=O)c2ccc(F)cc2)c1 | i | i | i | nt | i | i
C/C=C/c1ccc(OCCn2cncn2)c(OC)c1 | 84 | i | i | nt | i | i
N=c1c(C(=O)NC2CCCC2)cc2c(=O)n3ccccc3nc2n1C1CCCC1 | nt | i | i | nt | 122.1 | i
CN(C)c1ncc(C2=C(Cl)C(=O)C(N3CCCC3)=C(Cl)C2=O)s1 | 79[fluorescence artefact?] | 112 | 61 | i | i | 85
O=C(NN1C(=O)/C(=C/c2ccc(O)c([N+](=O)[O-])c2)SC1=S)c1ccccc1Cl | i | i | i | i | i | i
COc1ccc(-c2ccc(-c3nnn(CC(=O)N4CCOCC4)n3)cc2)cc1 | i | i | i | nt | i | i
CC(C)(C)C(=O)Nc1cccc(-c2cc(-c3c(Cl)cccc3Cl)no2)c1 | i | i | i | i | i | nt
COc1ccccc1C1Nc2cccc3cccc(c23)N1 | i | i | i | nt | i | i
C=CCc1cc(C)ccc1OCCn1ccnc1 | 72 | i | i | nt | i | i
CC(C(=O)c1c[nH]c(C(N)=O)c1)c1ncc(C(F)(F)F)cc1Cl (stereo not drawn) | i | i | i | i | i | i
Cn1c(-c2ccc(Br)cc2)cnc1NCc1cccnc1 | 79 | i | i | nt | i | i
